The full list was thinned out, with hits kept by preference.
Yeast lifespan up: extends the lifespan of yeast. 130,000 tested, 0.68% active. inhibition of the nicotinamide effect, % at 10 µM. S. cerevisiae growth with nicotinamide, OD615; deaD strain in restrictive glucose medium. AID 775;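 active = inhibition above a set limit, placed 3 SD over the median of all compounds, cut at about 26% in these data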;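 also: 0% = nicotinamide-treated wells and 100% = cells grown without nicotinamide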
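Measured by: optical density (absorbance) at 615 nm; System: modified budding yeast, DeaD strain; Medium: restrictive CSMM-D dextrose medium; Timing: 4 h preincubation then 48 h treatment at 30 °C.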
PostGolgi ctrl: yeast control strain growth, post-Golgi counter-screen. efflux-deficient yeast background strain, growth absorbance A615, 16 h. inhibition, % at 10 µM. 98,000 tested, 5% active. AID 738
PostGolgi yeast: growth inhibition of a yeast mutant, post-Golgi transport screen | 98,000 tested, 0.9% active | post-Golgi transport phenotypic cell assay | inhibition, % at 10 µM;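 also: yeast cells grown in 1536-well plates; yeast grown about 18 h at 30C before absorbance read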
Yeast growth inh: reduces growth of yeast BB579 in restrictive medium. S. cerevisiae BB579 growth, OD615, 48 h. inhibition, % at 10 µM. 140,000 tested, 0.51% active. AID 804;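 active = inhibition above a set limit, 3 SD over the mean compound inhibition, cut at about 44% in these data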
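System: DeaD yeast strain BB579; buffer or medium: CSMM-D dextrose restrictive medium; technique: OD at 615 nm; schedule: 4 h cell preincubation, 48 h compound exposure, 30 °C humidified; doses: single 10 µM dose; controls: amphotericin B 10 µg/mL, positive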
An asterisk follows results filed as active; nt = not tested or not shown. Rule as the data show it, unless noted: active = inhibition above about 30%; inactive = the rest.

SMILES | Yeast lifespan up | PostGolgi ctrl | PostGolgi yeast | Yeast growth inh
CCOC(=O)c1[nH]c2cc3c(cc2c1NC(=O)CN1CCC2(CC1)OCCO2)OCO3 | -21 | 9 | 0 | -10
CN1C(=O)CSC1=NC12CC3CC(CC(C3)C1)C2 | 53* | 4 | -4 | 0
O=C(C1CCN(S(=O)(=O)c2ccc(Br)s2)CC1)N1CCc2ccccc21 | -1 | 52* | -7 | -17
Cn1cnc(S(=O)(=O)NCc2cccs2)c1 | 1 | 17 | 5 | -26
c1ccc(-c2noc(CSc3nnc(Cc4cccs4)n3-c3ccccc3)n2)cc1 | 0 | 11 | -3 | -29
Cc1ccc(C)c(N2CCN(C(=O)C3CCN(c4nc(C)cc(C)n4)CC3)CC2)c1 | -9 | 46* | 6 | -49
C=CCNc1nc(N2CCCCC2)c(C#N)c2c1CN(Cc1ccccc1)CC2 | -26 | 18 | 3 | -68
CCCCCC1CCC(C(=O)O)CC1 (configuration not stated) | -7 | -4 | 3 | 52*
O=C1Nc2ccccc2C12OCC1(CO2)COC2(OC1)C(=O)Nc1ccccc12 (configuration not stated) | 67* | -2 | 4 | -46
O=S(=O)(NCC1CCCO1)c1ccc(S(=O)(=O)N(Cc2ccc(F)cc2)Cc2ccco2)cc1 (configuration not stated) | -2 | nt | nt | -36
CC1c2nc3ccccc3n2C(CC(=O)NCc2ccccn2)C(=O)N1Cc1ccccc1 (configuration not stated) | -9 | 6 | -27 | -17
COc1ccccc1C1CN=NC12CCCc1ccccc1C2=O (configuration not stated) | 17 | 35* | -14 | -43
COc1c(OC(C)=O)ccc(/C=C/c2ccc3cccc(OC)c3n2)c1[N+](=O)[O-] | -8 | nt | nt | -24
COc1ccc(CCNC(=O)COC(=O)/C=C/c2ccc(OC)c(OC)c2)cc1 | -4 | nt | nt | -26
O=C1C(C=NCc2ccncc2)=C(O)c2ccccc21 | 10 | 7 | 6 | -73
O=S(=O)(NC1CCCCC1)c1ccc(Br)cc1 | -10 | 32* | -4 | 13
Cc1ccc(Oc2ccc(Cl)cc2NC(=O)c2ccc(F)cc2F)cc1 | 6 | nt | nt | -30
CCOc1ccc(C2C=C(c3ccc(C)cc3)Nc3ncnn32)cc1 (configuration not stated) | -1 | 38* | 6 | 1
O=C(Cc1cccs1)Nc1nc2c(s1)CCCC2 | -14 | -3 | 35* | -23
COc1cc2c(cc1OC)CN(Cc1ccc(OC)c(C)c1OC)CC2 | -7 | 5 | -8 | -66
COc1ccc(-c2nc(-c3ccccc3)c(-c3cc([N+](=O)[O-])ccc3C)[nH]2)cc1O | -14 | 31* | 20 | -74
Cc1cc2ncn(C3CC(=O)N(C)C3=O)c2cc1C (configuration not stated) | -2 | 8 | 5 | -14
O=C(NCc1cccnc1)C1c2ccccc2C(=O)N1C1CCCCCC1 (configuration not stated) | 5 | 8 | -7 | -59
O=C(CN1CCN(c2cccc(C(F)(F)F)c2)CC1)Nc1cccc(C(F)(F)F)c1 | -18 | 35* | -2 | -6
COc1cc(Cl)c(C)cc1NC(=O)COc1cc(C)nc(C(C)C)n1 | -3 | -1 | 9 | 8
SMILES | Yeast lifespan up | PostGolgi ctrl | PostGolgi yeast | Yeast growth inh
CC(NC(=O)Nc1ccc([N+](=O)[O-])cc1)C(c1cccs1)N1CCCC1 (configuration not stated) | 5 | nt | nt | -12
O=C(CCSc1nc(-c2ccco2)cc(C(F)(F)F)n1)N1CCCc2ccccc21 | -2 | 38* | -3 | -20
Cc1cc(NC(=O)CSc2nnc(C3COc4ccccc4O3)o2)no1 (configuration not stated) | -3 | 42* | 1 | -27
COc1ccc(Cc2nnc(SCC(=O)Nc3ncc(C)s3)o2)cc1 | -11 | 10 | -2 | -20
CN(C)c1nc(OCCOC(=O)Nc2ccc(Cl)cc2Cl)nc(N(C)C)n1 | -13 | 34* | 4 | -75
COc1ccc(CNC(=O)c2ccc(-c3ccccc3)cc2)cc1 | -7 | -5 | 1 | -60
O=C(CN(Cc1ccccc1)C(=O)c1cc2c(s1)CCC2)NCc1cccs1 | -3 | 35* | 1 | -56
CC1(C)Cc2cccc(OCC(=O)Nc3cccnc3Cl)c2O1 | -13 | -3 | 0 | -42
CC1=C(C)CC(C(=O)c2ccc(C)cc2)C(C(=O)O)C1 (configuration not stated) | 30* | 0 | -9 | -10
CCNC(=S)NNC(=O)Nc1ccccc1 | 4 | 2 | -1 | -30
CCC(C)NCCOCCOc1ccc(C)cc1Br (configuration not stated) | 4 | 37* | -4 | -29
Cc1nc(SCC(=O)c2c[nH]c3ccccc23)n[nH]1 | 0 | 32* | -4 | -25

Screening data (PubChem BioAssay)
